Reference: ChEMBL document CHEMBL3259682, “Synthesis, β-haematin inhibition, and in vitro antimalarial testing of isocryptolepine analogues: SAR study of indolo[3,2-c]quinolines with various substituents at C2, C6, and N11” (Bioorg Med Chem, 2014)

What was measured:
[1] = Selectivity index, ratio of IC50 for rat L6 cells to IC50 for erythrocytic stage of chloroquine-sensitive Plasmodium falciparum NF54; format: toxicity, cell-based; conditions: read-out: Ratio IC50
Summary of the method: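 Selectivity index is the L6 cytotoxicity IC₅₀ divided by the NF54 antiplasmodial IC₅₀. Each IC₅₀ is the mean of two independent assays.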

[2] = test system: Plasmodium berghei; test: Antimalarial activity against Plasmodium berghei infected in Swiss mouse assessed as reduction in parasitemia at 50 mg/kg, ip qd administered for 4 days measured on day 4 post last dose by FACS analysis relative to control; format: functional; design: scale not given: the % may be the effect or the level left; conditions: route intraperitoneal
Summary of the method: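 Plasmodium berghei-infected mice, standard '4 Day Test'. Parasitaemia measured by FACS. Activity is the difference between mean percent parasitaemia of control (n = 5 mice) and treated groups, expressed as a percentage of control.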

[3] = test system: Plasmodium berghei; test: Antimalarial activity against Plasmodium berghei infected in Swiss mouse assessed as survival at 50 mg/kg, ip qd administered for 4 days measured on day 4 post last dose; format: functional; conditions: route intraperitoneal
[4] = test system: Plasmodium falciparum; test: Antimalarial activity against erythrocytic stage of chloroquine/pyrimethamine-resistant Plasmodium falciparum K1 after 48 hrs by [3H]-hypoxanthine incorporation assay; format: functional, organism-based
Summary of the method: (§1)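 Chloroquine/pyrimethamine-resistant K1 and drug-susceptible NF54 P. falciparum were grown in hypoxanthine-free RPMI 1640 with HEPES, NaHCO₃, neomycin and Albumax, in human A⁺ erythrocytes at 2.5% haematocrit and 0.3% parasitaemia. DMSO stocks were 10 mg/mL, tested in eleven 3-fold dilutions under 4% CO₂/3% O₂/93% N₂. ³H-hypoxanthine was added at 48 h, then 24 h more before filter harvest. IC₅₀ is the mean of two assays; RI = K1/NF54 IC₅₀.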

[5] = Resistance index, ratio of IC50 for chloroquine/pyrimethamine-resistant Plasmodium falciparum K1 to IC50 for erythrocytic stage of chloroquine-sensitive Plasmodium falciparum NF54; format: functional; summary of the method: as §1
[6] = Selectivity index, ratio of IC50 for rat L6 cells to IC50 for chloroquine/pyrimethamine-resistant Plasmodium falciparum K1; format: toxicity, cell-based; conditions: read-out: Ratio IC50
[7] = test system: Plasmodium falciparum; test: Antimalarial activity against erythrocytic stage of chloroquine-sensitive Plasmodium falciparum NF54 after 48 hrs by [3H]-hypoxanthine incorporation assay; format: functional, organism-based
Summary of the method: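 ³H-hypoxanthine incorporation against P. falciparum NF54. DMSO stocks at 10 mg/mL were added to cultures in hypoxanthine-free RPMI 1640 with HEPES, NaHCO₃, neomycin and Albumax, using human A⁺ red cells at 2.5% haematocrit and 0.3% parasitaemia. Eleven 3-fold serial dilutions were tested. Incubation was under 4% CO₂/3% O₂/93% N₂. ³H-hypoxanthine was added after 48 h, followed by a further 24 h. Cells were harvested onto glass-fibre filters. IC₅₀ is the mean of two independent assays.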

[8] = test system: L6; test: Cytotoxicity against rat L6 cells after 70 hrs by Alamar Blue assay; format: functional, cell-based; conditions: L6, 70 h
Summary of the method: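 Rat skeletal myoblast L6 cells, 4000 per well, in RPMI 1640 with 1% L-glutamine and 10% fetal bovine serum. Eleven 3-fold serial drug dilutions were tested. Alamar Blue was added for a final 2 h. Fluorescence was read at excitation 536 nm and emission 588 nm. IC₅₀ is the mean of two independent assays.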

[9] = Binding affinity to haematin assessed as inhibition of beta-haematin formation after 5 to 6 hrs by pyridine-ferrichrome-based method
Summary of the method: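 Detergent (NP-40) mediated β-haematin formation assay, run manually. Compounds came from 20, 2 and 0.4 mM DMSO stocks, tested at 0–1000 µM final. Haematin was 100 µM final in 0.5 M acetate buffer, pH 4.8. Incubation was 5–6 h at 37 °C. Read-out used the pyridine-ferrichrome method with UV–vis absorbance. IC₅₀ came from sigmoidal dose–response fits.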

| Compound | selectivity ratio [1] | Activity [2] [%] | Survival [3] [days] | IC50 [4] [nM] | Ratio IC50 [5] | selectivity ratio [6] | IC50 [7] [nM] | IC50 [8] [nM] | IC50 [9] [nM] |
| --- | --- | --- | --- | --- | --- | --- | --- | --- | --- |
| CC(C)(CNC(=O)Nc1ccccc1)CNc1nc2ccc(Cl)cc2c2[nH]c3ccccc3c12 | 378 | 38 | 4 | 16.9 | 1.6 | 236 | 10.6 | 4000 | 11700 |
| O=C(NCCCNc1nc2ccc(Br)cc2c2[nH]c3ccccc3c12)Nc1ccccc1 | 56.9 |  |  | 36.9 | 1.6 | 34.7 | 22.5 | 1280 | 13900 |
| CC(CN)CNc1nc2ccc(Cl)cc2c2[nH]c3ccccc3c12 (stereo unspecified) | 65 |  |  | 59 | 2 | 32.5 | 29.5 | 1920 | 12700 |
| NCCCCCCNc1nc2ccccc2c2[nH]c3ccccc3c12 | 78.8 |  |  | 90.2 | 6 | 13.1 | 15 | 1180 | 49600 |
| CC(CNC(=O)Nc1ccccc1)CNc1nc2ccc(Cl)cc2c2[nH]c3ccccc3c12 (stereo unspecified) | 377 |  |  | 17.5 | 1.6 | 235 | 10.9 | 4110 | 14600 |
| Cc1ccc2nc(NCCCNC(=O)Nc3ccccc3)c3c4ccccc4[nH]c3c2c1 | 40.9 |  |  | 42.5 | 1.8 | 22.7 | 23.6 | 966 | 17200 |
| CN(C)CCCNc1nc2ccccc2c2[nH]c3ccccc3c12 | 64.3 |  |  | 25.1 | 2.66 | 24.1 | 9.4 | 606 | 83600 |
